High-throughput results as filed in PubChem BioAssay.
Sampled rows, rich in hits. Any-hit rate of the full collection: about 2.3%.
TRPC6 activator: mouse TRPC6 channel activators, primary screen, cell-based, HEK293, membrane potential dye. B-score at 10 µM. Short transient receptor potential channel 6 (Mus musculus), Q61143. 0.13% of 310,000 active. HEK293-TRPC6 membrane potential dye fluorescence; stronger effect = higher value;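 active means B-score of the integrated fluorescence ratio above library mean plus 3 SD, and starting fluorescence ratio within library mean plus 5 SD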;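 further: higher score means more depolarization so channel activation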
TRPC4 agonist: activators of mouse TRPC4 channel, primary screen, Fluo4 calcium, HEK293 TRPC4beta/mu-opioid cells; Fluo4 calcium fluorescence; stronger effect = higher value; B-score at 10 µM; 0.49% of 310,000 active; AID 2237, 2010;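 active means B-score above 5 SD of library B-scores, and initial fluorescence ratio not above library mean plus 5 SD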;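 further: positive B-score marks a calcium rise read as TRPC4 activation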
Target sequence (Q9QUQ5 whole entry, looked up): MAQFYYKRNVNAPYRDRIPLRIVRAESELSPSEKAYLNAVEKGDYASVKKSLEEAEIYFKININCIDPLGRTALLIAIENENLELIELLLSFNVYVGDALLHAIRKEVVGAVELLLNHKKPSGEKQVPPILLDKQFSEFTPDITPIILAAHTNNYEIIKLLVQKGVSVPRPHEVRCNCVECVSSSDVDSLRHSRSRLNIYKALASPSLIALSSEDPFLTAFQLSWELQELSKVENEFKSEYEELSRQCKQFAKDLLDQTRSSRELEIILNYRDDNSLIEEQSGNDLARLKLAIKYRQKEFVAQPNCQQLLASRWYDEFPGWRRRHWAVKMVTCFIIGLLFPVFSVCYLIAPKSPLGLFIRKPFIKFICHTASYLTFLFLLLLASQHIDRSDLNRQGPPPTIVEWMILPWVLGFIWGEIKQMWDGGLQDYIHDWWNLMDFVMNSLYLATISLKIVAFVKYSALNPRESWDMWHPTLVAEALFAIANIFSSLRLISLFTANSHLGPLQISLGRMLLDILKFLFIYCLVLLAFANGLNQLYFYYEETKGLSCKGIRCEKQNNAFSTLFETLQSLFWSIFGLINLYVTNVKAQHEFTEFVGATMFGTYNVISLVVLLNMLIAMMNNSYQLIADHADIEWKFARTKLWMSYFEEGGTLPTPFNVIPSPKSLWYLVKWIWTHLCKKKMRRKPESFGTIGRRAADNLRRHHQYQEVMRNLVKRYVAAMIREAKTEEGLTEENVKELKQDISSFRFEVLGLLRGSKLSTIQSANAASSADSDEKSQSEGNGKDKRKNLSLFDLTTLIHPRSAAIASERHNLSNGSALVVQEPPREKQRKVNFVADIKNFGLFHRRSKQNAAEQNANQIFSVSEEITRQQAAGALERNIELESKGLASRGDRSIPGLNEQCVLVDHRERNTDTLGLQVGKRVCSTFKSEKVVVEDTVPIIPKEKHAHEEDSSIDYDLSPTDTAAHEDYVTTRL
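Assay system – TRPC4beta and mu-opioid receptor HEK293 stable cells · Measured by – Fluo4 fluorescence, kinetic · Schedule – dye loading 45 min room temperature, 110 s kinetic read · Read-out – B-scored integrated calcium fluorescence ratio · Controls – buffer and maximal DAMGO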
TRPC4 PAM: positive allosteric modulators of TRPC4, primary screen, cell-based, mouse TRPC4beta, HEK293 mu-opioid, Fluo-4 calcium; DAMGO EC20, Fluo-4 Ca2+ flux; stronger effect = higher value; B-score at 10 µM; Short transient receptor potential channel 4 (Mus musculus), Q9QUQ5; 0.42% of 310,000 active;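 active means B-score of calcium response area above 5 SD of library B-scores, with initial fluorescence ratio within 5 SD of library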
TRPC6 inh: mouse TRPC6 channel inhibitors, primary screen, cell-based, HEK293, membrane potential dye. ACh-evoked depolarization; stronger effect = lower value. 1.1% of 310,000 active. B-score at 10 µM. AID 2553, 2010;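 active means B-score under library mean minus 3 SD, initial fluorescence not abnormally high, positive integrated signal ratio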;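 further: B-score derived from integrated fluorescence ratio over the kinetic read; more negative B-score means stronger inhibition of depolarization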
TRPC4 block: inhibitors of mouse TRPC4 channel, primary screen, Fluo4 calcium, HEK293 TRPC4beta/mu-opioid cells | Short transient receptor potential channel 4 (Mus musculus), Q9QUQ5 | DAMGO-evoked Fluo4 calcium flux; stronger effect = lower value | B-score at 10 µM | 0.39% of 300,000 active | AID 2247, 2010;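 active means B-score over 3 SD under the library average, no early fluorescence shift, positive overall ratio signal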
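Assay system: TRPC4beta/mu-opioid receptor HEK293 cell line; compound dosing: single concentration per test compound; detection: Fluo4 Ca2+ flux fluorescence; evaluation: per-well B score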
Of the large screens only hits and unclear results are named; the others gave an inactive call.

Cc1ccc(SCCN)cc1C	TRPC4 agonist 83
COc1ccc(CCNC(=O)COc2ccc(C)nc2[N+](=O)[O-])cc1OC	none
CCOc1ccc(CN2CCN(c3cc(C)nc4c5c(C)cc(C)nc5nn34)CC2)cc1	TRPC4 agonist 50
Cc1cccc2c(C(=O)O)c3cccc(C)c3nc12	none
O=C(Cn1nnc(-c2ccccc2)n1)c1ccccc1	none
O=c1[nH]c2ccccc2c2cn(-c3ccccc3)nc12	none
CCOC(=O)N1CCN(S(=O)(=O)c2ccc(C)c(C)c2)CC1	none
Cc1ccc2nc(C(=O)N3CCc4c([nH]c5ccccc45)C3c3ccccn3)cn2c1 (stereo unspecified)	TRPC4 agonist 81
CC(OC(=O)c1cccs1)C(=O)NCC1CCCO1 (stereo unspecified)	none
COc1ccc(/C=C2\CCCC3C2=NN(C(=O)CSc2n[nH]c(N)n2)C3c2ccc(OC)cc2)cc1 (stereo unspecified)	TRPC4 PAM 12
O=C(OC(C(=O)NCC1CCCO1)c1ccc(F)cc1)c1cccs1 (stereo unspecified)	TRPC4 agonist 47
O=C1OC(C(=O)O)Cc2ccccc21 (stereo unspecified)	none
O=c1[nH][nH]c(-c2ccccc2)c1C=Nc1ccc(F)cc1F	TRPC4 PAM 79
CC(c1ccccc1)n1c(SCC(=O)Nc2ccccc2)n[nH]c1=O (stereo unspecified)	none
COc1ccc(-c2cc(C)no2)cc1S(=O)(=O)NCCCN(C)Cc1ccccc1	TRPC4 PAM 14
Cc1cc(-c2ccc(C)c(S(=O)(=O)NCCCN3CCN(c4ccccc4)CC3)c2)on1	none
c1csc(CNc2nc(-c3cccs3)nc3ccccc23)c1	TRPC4 block -6
CCOC(=O)C(CCCCCOc1ccc([N+](=O)[O-])cc1)C(=O)OCC	TRPC4 PAM 23
COc1ccccc1N(C(=O)c1snc(C(N)=O)c1N)C(C(=O)NCc1ccccc1)c1ccc(C)o1 (stereo unspecified)	TRPC4 block -6
CC(CCc1ccccc1)NC(=O)CCCn1ncn2c(cc3occc32)c1=O (stereo unspecified)	none
O=C(Nc1cccc2ncccc12)c1cccc(F)c1	none
O=C(NC1CCCN(Cc2ccc(Cl)cc2)C1)c1ccoc1 (stereo unspecified)	TRPC4 agonist 43
Cc1cccc(OCCOCCN2CCOCC2)c1C	none
CCCNC(=O)c1nnsc1S(=O)c1ccc(Cl)cc1 (stereo unspecified)	TRPC4 block -6
Cc1ccc(NC(=O)c2cccs2)cc1	TRPC4 agonist 77, TRPC4 block -6
O=c1cc(N2CCCCC2)c(-c2ccccc2)nn1Cc1ccccc1Cl	TRPC4 PAM 14
O=C(c1ccccc1F)N1CCN(c2ccc([N+](=O)[O-])c3cccnc23)CC1	TRPC4 PAM 29
Cn1c(=O)c2c(ncn2CC(O)CNc2ccc(F)cc2)n(C)c1=O (stereo unspecified)	none
O=c1c(NCCc2ccc(Cl)cc2)c(-c2ccccc2)c1=O	TRPC4 PAM 14
Cc1c(C(=O)N(Cc2cccs2)C2CCS(=O)(=O)C2)oc2ccccc12 (stereo unspecified)	TRPC4 agonist 67
COc1ccc(CCNC(=O)c2cc3c(=O)n4ccccc4nc3n(CCCN3CCOCC3)c2=N)cc1OC	none
Clc1ccc(OCCNCCc2ccccc2)cc1	TRPC4 agonist 98
CCCCC(c1nnnn1CC1CCCO1)N1CCN(c2nc3ccccc3s2)CC1 (stereo unspecified)	TRPC4 agonist 88
Cc1c(Cl)cccc1N=C(N)N=C(N)N	TRPC4 agonist 51
O=C(CNC(=O)c1ccc(Cl)cc1Cl)OCC(=O)N1CCCC1=O	none
Cc1ccc(O)c(NC(=O)c2ccc3c(c2)C(=O)N(Cc2cccnc2)C3=O)c1	none
CC1CN(C(C)C)C(C)CC1OC(=O)c1ccccc1 (stereo unspecified)	none
CCc1ccc(S(=O)(=O)/N=C2\C=C(Nc3cccc(C(=O)O)c3)C(=O)c3ccccc32)cc1	TRPC4 block -8
O=[N+]([O-])c1cc(C(F)(F)F)ccc1N1CCCNCC1	TRPC4 agonist 83, TRPC4 PAM 42
COc1ccc(C2C(C#N)=C(N)N(c3sc4c(c3C#N)CCCC4)C3=C2C(=O)CC(C)(C)C3)cc1 (stereo unspecified)	TRPC4 block -5
COc1ccc(C(=O)Nc2ccc(C3CC3(Cl)Cl)cc2)cc1 (stereo unspecified)	none
COc1cccc(OCc2cc(C(=O)NCc3cnc4ccccn34)no2)c1	none
CSCC(C)N1CCC(CO)(CCc2ccccc2)CC1 (stereo unspecified)	none
CCCSc1nc2cc(C)c(C)cc2n1CC(O)CO (stereo unspecified)	none
COc1ccccc1-c1cc(-c2ccccc2)nc(=O)[nH]1	TRPC4 PAM 21
Cc1cc2oc(C(=O)N(Cc3cccs3)C3CCS(=O)(=O)C3)cc(=O)c2cc1Cl (stereo unspecified)	TRPC4 PAM 95
CN(C)S(=O)(=O)c1cccc(COC(=O)c2ccc3c(c2)OCO3)c1	none
COCCNC(=O)/C(C#N)=C/c1ccc(OCC(=O)NC2CCCCC2)cc1	none
CCOC(=O)N1CCN(S(=O)(=O)c2ccc(C(=O)NNc3nc4c(C)cc(C)cc4s3)cc2)CC1	TRPC4 PAM 10
CC(NC(=O)CC1CCCCC1)c1ccccc1 (stereo unspecified)	none
COc1ccc(-c2cn(-c3ccc(Cl)cc3)c3[n+]2CCCCC3)cc1	none
CN(c1ccccc1C(=O)Nc1ccccc1-c1ccccc1)S(C)(=O)=O	none
OCC1(CCCc2ccccc2)CCN(Cc2ccc(F)cc2)CC1	none
COc1ccc(CN(C)C(=O)c2ccc(NC(=O)CC3SC(N4CCCC4)=NC3=O)cc2)c(OC)c1 (stereo unspecified)	TRPC4 PAM 41, TRPC4 block -6
Cc1csc2c(N3CCN(C(=S)Nc4ccc(C(F)(F)F)cc4)CC3)ncnc12	TRPC4 agonist 145
N#CCCn1cc(CNCc2ccccc2)c(-c2cccc([N+](=O)[O-])c2)n1	TRPC4 block -6
COc1ccccc1CN1CC(C(=O)NCc2nccn2C)CCC1=O (stereo unspecified)	none
CNC(=S)N1CCN(C(c2ccccc2)c2ccccc2)CC1	TRPC4 agonist 50, TRPC4 block -6
O=C(NCCCN1CCCC1=O)c1cc(-c2ccc3c(c2)OCO3)nc2ccccc12	none
Cc1ccc(S(=O)(=O)Nc2cccc(C(=O)NCC3CCCO3)c2)cc1F (stereo unspecified)	none
